Like-named read-outs stand apart in the source and are kept apart here.
Legend:
[1] = target: T1, Drosophila melanogaster HhC (Drosophila melanogaster, UniProt Q02936); assay: Cholesterolysis kinetics; assay type: biochemical; details: C−H−Y
T1 sequence (Q02936 258-471 limits assumed): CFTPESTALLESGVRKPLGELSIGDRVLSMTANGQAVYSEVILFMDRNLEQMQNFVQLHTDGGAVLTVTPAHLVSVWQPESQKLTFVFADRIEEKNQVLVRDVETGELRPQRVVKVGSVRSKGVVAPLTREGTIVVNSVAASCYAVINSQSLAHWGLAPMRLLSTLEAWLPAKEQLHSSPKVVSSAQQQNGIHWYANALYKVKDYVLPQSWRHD

HhC [2] = target: T2, HhC (Drosophila melanogaster, UniProt Q02936); assay: MS/MS mapping of tSP binding site on HhC/tSP adduct; details: product form of HhC, preliminary MS/MS
T2 sequence (Q02936 258-471 limits assumed): T1 sequence (Q02936 258-471 limits assumed)

HhC [3] = target: T2, HhC; assay type: binding; details: HhC 5 μM, tSP 10 μM, competitor 200 μM
Method in brief: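 HhC at 5 μM with diazirine-bearing sterol probe tSP and 50 μM azide-linked fluorophore. Saturating cholesterol or test compound added as competitor. UV photolysis. Labeling read by SDS-PAGE with fluorescent gel imaging. Coomassie stain for total HhC.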

[4] = target: T1, Drosophila melanogaster HhC; details: read-out: KM as HhC substrate; cited from earlier work

Structure (SMILES) | difference in kmax/KM compared with cholesterol [1] [fold] | kmax as HhC substrate ([1]; no inhibitor) [s⁻¹] | Km ([1]; read-out: KM as HhC substrate, no inhibitor) [µM] | site of probe attachment on HhC (HhC [2]) | effect on active-site photolabeling of HhC by tSP (HhC [3]) | Km [4] [µM]
C#CCCCCOC(=O)CC[C@@H](C)[C@H]1CCC2C3CC4(N=N4)[C@H]4C[C@@H](O)CC[C@]4(C)C3CC[C@@]21C (stereo partly shown) [tSP] | < 2 | 0.0042 | 6.8 | EQLHSSPK (HhC residues 174−181) |  | 
CC(C)CCC[C@@H](C)[C@H]1CC[C@H]2[C@@H]3CC=C4C[C@@H](O)CC[C@]4(C)[C@H]3CC[C@]12C [cholesterol] |  | 0.0019 |  |  | competitively blocks | 1.5

Reference: PMC9382716 (Biochemistry, 2021)
